The values below come from ChEMBL document CHEMBL2157916, “Design and synthesis of potent hydroxyethylamine (HEA) BACE-1 inhibitors carrying prime side 4,5,6,7-tetrahydrobenzazole and 4,5,6,7-tetrahydropyridinoazole templates” (Bioorg Med Chem Lett, 2012).

Data set [1] can be described thus: Apparent permeability across human Caco2 cells. It is filed as ADME, cell-based. To be noted: Caco-2. (Caco-2 cells form a polarised layer with tight junctions and transporters.)
Data set [2] can be described thus: Intrinsic clearance in human liver microsomes. The class given is ADME, Microsome. Particulars: read-out: CLH. In general terms: Liver microsomes are a subcellular fraction often used to study metabolism.
The nature of data set [3]: Ratio of drug uptake in brain to plasma in C57/B1 mouse at […], sc administered for 24 hrs. Particulars: read-out: BPR. It is filed as ADME, organism-based.
The nature of data set [4]: Plasma concentration in C57/B1 mouse at 20 umol/kg, iv at 0.5 hrs. The class given is ADME, organism-based. The method, boiled down:
(§1)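 Male C57/B1 mice dosed iv at 20 μmol/kg. Brain and plasma exposure measured 0.5 h after dose, with brain levels followed up to 6 h after dose.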

A short description of data set [5]: Drug uptake in C57/B1 mouse brain at 20 umol/kg, iv up to 6 hrs. It is filed as ADME, organism-based. To be noted: read-out: Drug uptake. The method, boiled down: as §1
Data set [6] can be described thus: Plasma concentration in C57/B1 mouse at […], sc administered for 24 hrs. The class given is ADME, organism-based.
Data set [7] is described as follows: Drug uptake in C57/B1 mouse brain at 20 umol/kg, iv at 0.5 hrs. Particulars: read-out: Drug uptake. It is filed as ADME, organism-based. The method in brief: as §1

As a reminder, the Papp is a coefficient for how fast a substance crosses the barrier. Consider `CC(=O)N[C@@H](Cc1ccccc1)[C@H](O)CN[C@H]1CC(C)(C)Oc2ccc(CC(C)(C)C)cc21`, for which the apparent permeability coefficient (Papp) in data set [1] worked out at 21 ×10⁻⁶ cm/s. Moreover, the microsomal CLint in data set [2] amounted to 200 µL/min/mg.
With `CC(=O)N[C@@H](Cc1ccccc1)[C@H](O)CN[C@H]1CC(C)(C)Cc2nn(CC(C)C)cc21`, the Papp in data set [1] was found to be 1.6 ×10⁻⁶ cm/s. In addition, in data set [2], the microsomal CLint turned out to be 16 µL/min/mg.
Taken in the same sequence, the figures for `CC(=O)N[C@@H](Cc1ccccc1)[C@H](O)CN[C@H]1CC(C)(C)Cn2nc(CC(C)(C)C)cc21` were 5 ×10⁻⁶ cm/s and 70 µL/min/mg.
The matching figures for `CC(=O)N[C@@H](Cc1ccccc1)[C@H](O)CNC1CC(C)(C)Oc2sc(CC(C)(C)C)cc21` (mixture of isomers): 5.6 ×10⁻⁶ cm/s and 82 µL/min/mg.
Turning to `CC(=O)N[C@@H](Cc1ccccc1)[C@H](O)CNC1CC(C)(C)Cc2[nH]c(CC(C)(C)C)nc21` (mixture of isomers), the microsomal CLint in data set [2] turned out to be 15 µL/min/mg.
Turning to `CC(=O)N[C@@H](Cc1ccccc1)[C@H](O)CNC1CC(C)(C)Cc2nn(CC(C)(C)C)cc21` (mixture of isomers), the Kp at 24 h in data set [3] was found to be 0.69. In addition, the concentration at 0.5 h came out at 4750 nM in data set [4] and 200 nM in data set [7]. The concentration at 6 h in data set [5] is 68 nM. In addition, the concentration at 24 h in data set [6] was determined as 450 nM. In addition, the Papp in data set [1] stood at 1.5 ×10⁻⁶ cm/s. In addition, in data set [2], the microsomal CLint stood at 25 µL/min/mg.
